Data reported in paper PMC2115978 (The Journal of Cell Biology, 1990).
Like-named read-outs stand apart in the source and are kept apart here.

Legend:
[1] = system: endosomal insulin degrading activity (GE fraction); assay type: biochemical, rat; settings: for effect on endosomal 125I-insulin degradation (in words): concentrations as in Tables I and II
macrophage endosomes = settings: identical cell-free system; cited from earlier work
[2] = system: endosomal protease(s) of rat liver endosomes (GE fraction); assay type: in vitro ADME; settings: mean ± SD, n = 3; for degradation within isolated endosomes by acid precipitation: cell-free system, 37C, up to 60 min, 10% TCA
[3] = system: endosomal protease(s) of rat liver endosomes (GE fraction); test: Sephadex G-50 chromatography of radioactivity acid-extracted from endosomes; assay type: in vitro ADME
insulin receptor = insulin receptor (Rattus norvegicus, UniProt P15127); test: PEG precipitation of insulin-receptor complexes in endosomes; assay type: binding; settings: for effect on insulin dissociation from receptor: 15 min, presence or absence of ATP, PCMB 1 mM
[4] = Internalization of injected 125I-insulin into GE fraction of liver; assay type: in vivo, rat; settings: 5 min after portal vein injection, 100 ng/100 g bw; mean ± SD, n = 9
[5] = cited from earlier work
[6] = system: GE fraction proton translocase activity; test: Cell-free ATP-dependent acidification assay; assay type: biochemical, rat; settings: 1 µM added at end of incubation; acridine orange absorbance 492/540 nm
In short: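 Pelleted at 16,000 g for 1 h, Dounce-resuspended, equilibrated 3-6 h at 4°C. Acridine orange 6 µM, ATP 0.4 mM (final); initial quench rates recorded. Test compound 1 µM added after incubation.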

EGF receptor = settings: freshly prepared endosomes; ref 49a; cited from earlier work
prolactin receptor = target: T1, prolactin receptor (Rattus norvegicus, UniProt P05710); test: Prolactin dissociation from its receptor in endosomes; assay type: binding
T1 sequence (P05710 20-310 isoform P05710-3 limits assumed): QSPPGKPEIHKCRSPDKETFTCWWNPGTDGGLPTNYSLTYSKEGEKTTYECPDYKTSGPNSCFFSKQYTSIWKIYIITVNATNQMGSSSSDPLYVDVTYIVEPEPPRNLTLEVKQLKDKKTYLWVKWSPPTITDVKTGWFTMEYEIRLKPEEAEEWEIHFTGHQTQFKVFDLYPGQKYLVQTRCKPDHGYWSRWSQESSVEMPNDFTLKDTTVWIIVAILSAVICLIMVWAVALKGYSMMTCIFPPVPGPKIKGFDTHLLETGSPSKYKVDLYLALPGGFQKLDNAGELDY

[7] = Table II, 10 µM, 0-30 min, mean ± SD, n = 3
[8] = Table II, 1 mM, 0-30 min, mean ± SD, n = 3
[9] = Table I, 1 mM, acid solubility at 30 min, mean ± SD of 3 experiments
[10] = Table II, 50 µM, 0-30 min, mean ± SD, n = 3
[11] = Table II, nucleotide 10 mM (in place of ATP), 0-30 min, mean ± SD, n = 3
[12] = Table II, 2 mM, 0-30 min, mean ± SD, n = 3

insulin receptor, sequence (P15127 27-759 limits assumed): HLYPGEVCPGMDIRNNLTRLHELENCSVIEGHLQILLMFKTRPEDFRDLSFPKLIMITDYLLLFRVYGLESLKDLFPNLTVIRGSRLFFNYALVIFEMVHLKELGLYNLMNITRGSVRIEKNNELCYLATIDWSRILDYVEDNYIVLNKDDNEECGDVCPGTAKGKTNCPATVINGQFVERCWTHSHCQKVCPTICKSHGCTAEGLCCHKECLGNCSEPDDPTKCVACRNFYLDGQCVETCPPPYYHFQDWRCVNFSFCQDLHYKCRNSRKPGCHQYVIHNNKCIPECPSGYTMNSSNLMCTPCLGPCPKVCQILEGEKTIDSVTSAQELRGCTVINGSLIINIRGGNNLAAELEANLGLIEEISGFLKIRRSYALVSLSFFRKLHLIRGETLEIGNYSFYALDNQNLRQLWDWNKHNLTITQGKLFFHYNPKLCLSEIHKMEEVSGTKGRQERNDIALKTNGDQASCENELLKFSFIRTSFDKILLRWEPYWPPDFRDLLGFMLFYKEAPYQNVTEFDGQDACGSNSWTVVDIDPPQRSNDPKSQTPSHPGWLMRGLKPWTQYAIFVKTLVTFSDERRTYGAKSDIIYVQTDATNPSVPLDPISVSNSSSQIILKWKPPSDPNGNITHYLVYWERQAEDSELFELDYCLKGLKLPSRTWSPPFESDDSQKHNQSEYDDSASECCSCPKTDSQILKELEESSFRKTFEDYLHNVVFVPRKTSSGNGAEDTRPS
insulin receptor, sequence (P15127 764-1383 partner limits assumed): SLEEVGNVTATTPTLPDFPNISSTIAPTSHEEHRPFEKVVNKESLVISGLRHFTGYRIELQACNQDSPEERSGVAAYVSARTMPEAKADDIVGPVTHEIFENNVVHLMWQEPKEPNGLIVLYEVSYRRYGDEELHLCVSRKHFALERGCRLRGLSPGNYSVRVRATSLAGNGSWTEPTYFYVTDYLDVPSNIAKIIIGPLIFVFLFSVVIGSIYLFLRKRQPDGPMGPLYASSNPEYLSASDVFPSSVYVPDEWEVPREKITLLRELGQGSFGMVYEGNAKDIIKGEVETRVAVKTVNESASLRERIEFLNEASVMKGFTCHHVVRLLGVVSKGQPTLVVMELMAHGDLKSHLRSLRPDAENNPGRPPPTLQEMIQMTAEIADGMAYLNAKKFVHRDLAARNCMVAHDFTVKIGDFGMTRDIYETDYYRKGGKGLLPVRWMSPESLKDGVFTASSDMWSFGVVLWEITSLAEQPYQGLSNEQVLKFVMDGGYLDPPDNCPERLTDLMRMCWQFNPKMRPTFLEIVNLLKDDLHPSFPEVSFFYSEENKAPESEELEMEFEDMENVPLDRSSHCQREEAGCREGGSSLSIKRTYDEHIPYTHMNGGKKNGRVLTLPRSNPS

## C(=NC1CCCCC1)=NC1CCCCC1 [DCCD, dicyclohexylcarbodiimide]
[1]; [7]
  125I-insulin degraded (percentage of control): 50.4%
[1]; [8]
  125I-insulin degraded (percentage of control): 38.7%
[1]; 30 min
  effect on endosomal 125I-insulin degradation (in words): significant inhi- bition

## CC[C@H]1/C=C/C=C/C[C@@H](C)[C@H](O)[C@@](C)(O)C(=O)[C@@H](C)[C@H](O)[C@@H](C)C(=O)[C@@H](C)[C@H](O)[C@@H](C)/C=C/C(=O)O[C@@H]2[C@H](C)[C@H](CC1)O[C@]1(CC[C@H](C)[C@H](C[C@@H](C)O)O1)[C@H]2C [Oligomycin]
[1]; Table II, 5 µg/ml, 0-30 min, mean ± SD, n = 3
  125I-insulin degraded (percentage of control): 90.2%
[1]; 30 min
  effect on endosomal 125I-insulin degradation (in words): little effect

## O=S(=O)(F)Cc1ccccc1 [PMSF]
[1]; [9]
  125I-insulin degraded (percentage of control): 89.2%
[1]; 30 min
  effect on endosomal 125I-insulin degradation (in words): no significant effect
Macrophage endosomes
  effect on degradation of mannose-BSA in macrophage endosomes: inhibition of degradation

## Leupeptin
[1]; 30 min
  effect on endosomal 125I-insulin degradation (in words): no significant effect
Macrophage endosomes
  effect on degradation of mannose-BSA in macrophage endosomes: inhibition of degradation

## O=C(O)CN(CCN(CC(=O)O)CC(=O)O)CC(=O)O [EDTA]
[1]; 30 min
  effect on endosomal 125I-insulin degradation (in words): no significant effect

## 125I-insulin: Porcine insulin (26.8 IU/mg, Eli Lilly) radioiodinated by the chloramine T method
[2]; Table II, no nucleotide added (minus ATP), 0-30 min
  125I-insulin degraded (percentage of control): 35.4%
[3]; after 15 min incubation, rats given 2 µg 125I-insulin/100 g bw
  increase in size of peak eluting at position of radioiodotyrosine (peak III): threefold increase
Insulin receptor; 0 min
  intact 125I-insulin (acid precipitable) retained in freshly prepared endosomes: 82%
Insulin receptor; 15 min incubation +ATP
  degradation of insulin: 5.8 ng.mg cell fraction protein-1
  dissociation of insulin from receptor: 1.7 ng insulin.mg cell fraction pr
Insulin receptor; 15 min incubation minus ATP
  loss and degradation of free insulin: 2.1 ng.mg cell fraction protein-1
  loss of receptor-bound insulin: no loss
Insulin receptor; freshly prepared endosomes
  internalized ligand dissociated from receptor: 59%
Insulin receptor; freshly prepared endosomes, 0 min
  proportion of intact insulin that was receptor-bound (PEG precipitable): 41%
[4]
  enrichment in GE fraction compared to parent homogenate: 40 + 4 fold
[5]
  t1/2 of in vivo insulin clearance: 6 min

## Pepstatin
[1]; 30 min
  effect on endosomal 125I-insulin degradation (in words): no significant effect
Macrophage endosomes
  effect on degradation of mannose-BSA in macrophage endosomes: inhibition of degradation

## CC[C@@]1([C@@H]2O[C@@H]([C@H]3O[C@@](O)(CO)[C@H](C)C[C@@H]3C)C[C@@H]2C)CC[C@H]([C@]2(C)CC[C@]3(C[C@H](O)[C@@H](C)[C@@H]([C@@H](C)[C@@H](OC)[C@H](C)C(=O)O)O3)O2)O1 [Monensin]
[1]; 50 µM, 30 min
  inhibition of 125I-insulin degradation: ~ 80%
[1]; [10]
  125I-insulin degraded (percentage of control): 20.6%
[1]; 30 min
  effect on endosomal 125I-insulin degradation (in words): inhibited markedly

## Nc1ncnc2c1ncn2[C@@H]1O[C@H](COP(=O)(O)OP(=O)(O)OP(=O)(O)O)[C@@H](O)[C@H]1O [ATP]
[1]; [11]
  125I-insulin degraded (percentage of control): 100%

## N=C(N)NC(=O)c1nc(Cl)c(N)nc1N [Amiloride]
[1]; [12]
  125I-insulin degraded (percentage of control): 96.6%
[1]; 30 min
  effect on endosomal 125I-insulin degradation (in words): little effect

## Nc1ncnc2c1ncn2[C@@H]1O[C@H](COP(=O)(O)OP(=O)(O)NP(=O)(O)O)[C@@H](O)[C@H]1O [AMP- PNP]
[1]; [11]
  125I-insulin degraded (percentage of control): 24.5%

## CCN(CC)CCCC(C)Nc1ccnc2cc(Cl)ccc12 (centres unmarked) [Chioroquine, chloroquine]
[1]; 2 mM, 30 min
  inhibition of 125I-insulin degradation: ~ 80%
[1]; [12]
  125I-insulin degraded (percentage of control): 16.3%
[1]; 30 min
  effect on endosomal 125I-insulin degradation (in words): inhibited markedly

## c1cnc2c(c1)ccc1cccnc12 [1,10-Phenanthroline, 1,10-phenanthroline]
[1]; 1 mM, 30 min
  inhibition of 125I-insulin degradation: 91%
[1]; [9]
  125I-insulin degraded (percentage of control): 8.8%
[1]; 30 min
  effect on endosomal 125I-insulin degradation (in words): Significant inhibition
Insulin receptor
  effect on insulin dissociation from receptor: inhibited

## CCN1C(=O)C=CC1=O [NEM, N-ethylmaleimide]
[1]; [7]
  125I-insulin degraded (percentage of control): 23.6%
[1]; [8]
  125I-insulin degraded (percentage of control): 26.8%
[1]; 30 min
  effect on endosomal 125I-insulin degradation (in words): significant inhi- bition
[1]; 30 min, listed as N-ethylmaleimide (NEM)
  effect on endosomal 125I-insulin degradation (in words): inhibited markedly

## Aprotinin
[1]; 30 min
  effect on endosomal 125I-insulin degradation (in words): no significant effect

## [O]=[V]([O-])([O-])[O-] [Vanadate]
[1]; Table II, 100 µM, 0-30 min, mean ± SD, n = 3
  125I-insulin degraded (percentage of control): 99.9%
[1]; 30 min
  effect on endosomal 125I-insulin degradation (in words): little effect

## Antipain
[1]; 30 min
  effect on endosomal 125I-insulin degradation (in words): no significant effect
Macrophage endosomes
  effect on degradation of mannose-BSA in macrophage endosomes: inhibition of degradation

## O=C(O)c1cc[c]([Hg][Cl])cc1 [PCMB, p-chloromercuribenzoic acid]
[1]; 1 mM, 30 min
  inhibition of 125I-insulin degradation: 100%
[1]; [9]
  125I-insulin degraded (percentage of control): 0%
[1]; 30 min
  effect on endosomal 125I-insulin degradation (in words): Significant inhibition
Insulin receptor
  effect on insulin dissociation from receptor: inhibited

## Nc1ncnc2c1ncn2[C@@H]1O[C@H](COP(=O)(O)OP(=O)(O)O)[C@@H](O)[C@H]1O [ADP]
[1]; [11]
  125I-insulin degraded (percentage of control): 40.0%

## Valinomycin
[1]; 50 µM, 30 min
  inhibition of 125I-insulin degradation: 17%

## CO[C@@H]1C[C@@H](C[C@H]2CC[C@H](C)[C@H]([C@@H](C)C(=O)O)O2)O[C@]2(O[C@](C)([C@H]3CC[C@@](C)([C@@H]4O[C@@H]([C@H]5O[C@@](O)(CO)[C@H](C)C[C@@H]5C)C[C@@H]4C)O3)C[C@H]2C)[C@@H]1C [Nigericin]
[1]; 50 µM, 30 min
  inhibition of 125I-insulin degradation: ~ 80%
[1]; [10]
  125I-insulin degraded (percentage of control): 17.4%
[1]; 30 min
  effect on endosomal 125I-insulin degradation (in words): inhibited markedly
[6]
  effect on ATP-generated pH gradients of GE fraction: dissipated rapidly

## Bacitracin
[1]; 5 mg/ml, 30 min
  inhibition of 125I-insulin degradation: 40%
[1]; 30 min
  effect on endosomal 125I-insulin degradation (in words): Significant inhibition

## Nc1nc2c(ncn2[C@@H]2O[C@H](COP(=O)(O)OP(=O)(O)OP(=O)(O)O)[C@@H](O)[C@H]2O)c(=O)[nH]1 [GTP]
[1]; [11]
  125I-insulin degraded (percentage of control): 52.8%

## Triton X-100
[1]; Table I, detergent 0.1%, 30 min, mean ± SD of 3 experiments
  125I-insulin degraded (percentage of control): 22.9%
[1]; 30 min
  effect on endosomal 125I-insulin degradation (in words): Significant inhibition

## 125I-EGF: mouse epidermal growth factor (Collaborative Research) radioiodinated by chloramine T method
[2]
  degradation within isolated endosomes by acid precipitation: not detectable
[3]; 0 vs 15 min incubation in cell-free system
  degradation within isolated endosomes by Sephadex G-50 chromatography: not detectable
EGF receptor
  ligand dissociated from receptor: 43%

B1: 125I-prolactin: ovine prolactin (30.5 IU/mg) radioiodinated by chloramine T method (protein, UniProt P01240 31-229, looked up)
Prolactin: TPVCPNGPGNCQVSLRDLFDRAVMVSHYIHNLSSEMFNEFDKRYAQGKGFITMALNSCHTSSLPTPEDKEQAQQTHHEVLMSLILGLLRSWNDPLYHLVTEVRGMKGVPDAILSRAIEIEEENKRLLEGMEMIFGQVIPGAKETEPYPVWSGLPSLQTKDEDARHSAFYNLLHCLRRDSSKIDTYLKLLNCRIIYNNNC
modifications: 125I radiolabel
[2]
  degradation within isolated endosomes by acid precipitation: No degradation
Prolactin receptor; after 15 min incubation in cell-free system
  internalized ligand dissociated from receptor: 50%
Prolactin receptor; before incubation (freshly isolated endosomes)
  internalized ligand dissociated from receptor: 60%
